# According to ChEMBL document CHEMBL1140845, “Synthesis of deoxygenated alpha(1-->5)-linked arabinofuranose disaccharides as substrates and inhibitors of arabinosyltransferases of Mycobacterium tuberculosis” (Bioorg Med Chem, 2009):
# Calls of active or inactive are those of the source. The rule behind the calls is not given here.
# Experiments:
# Mycobacterium avium = experiment: Antimycobacterial activity against Mycobacterium avium NJ 211 at 12.8 to 128 ug/mL; assay type: functional, organism-based
# [1] = test system: Mycobacterium tuberculosis; experiment: Activity of arabinosyltransferase in Mycobacterium tuberculosis membrane assessed as [14C]Araf incorporation by TLC autoradiography
# [2] = Inhibition of arabinosyltransferase in Mycobacterium tuberculosis membrane assessed as blockade of [14C]Araf incorporation to {Ara-f(1>5)Araf-O_C8H17] acceptor molecule by TLC autoradiography
# In short: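 Competition format of the membrane AraTs assay: MOPS pH 8.0, MgCl2, ATP, β-mercaptoethanol, DP-[14C]Araf donor, 37°C for 1 h. Native acceptor Araf(1→5)Araf-O-C8H17 is held at 0.4 mM. Competitors are added at 0.5, 0.75, 1.0, 2.0, 4.0 and 6.0 mM. Product formation is judged by TLC (CHCl3:MeOH:NH4OH:H2O) with autoradiography at −70 °C for 3 days. IC50 is derived from the extent of product formation.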
Structure (SMILES),Activity (Mycobacterium avium),Km [1],IC50 [2]
CCCCCCCCO[C@H]1O[C@H](CO[C@H]2O[C@H](CO)[C@@H](O)[C@@H]2O)C[C@@H]1O,Active,110 µM,2150 µM
CCCCCCCCO[C@@H]1C[C@H](O)[C@@H](CO[C@H]2O[C@H](CO)[C@@H](O)[C@@H]2O)O1,Active,150 µM,2450 µM
CCCCCCCCO[C@H]1O[C@H](CO[C@H]2O[C@H](CO)[C@@H](O)[C@@H]2O)[C@@H](O)[C@@H]1F,Active,560 µM,3580 µM
